For orientation: Ki means a measure of affinity in units of concentration, obtained from inhibition or displacement.

Four compounds from ChEMBL document CHEMBL1139317, “Design, synthesis and biological evaluation of novel bicyclo[1.1.1]pentane-based omega-acidic amino acids as glutamate receptors ligands” (Bioorg Med Chem, 2009) can be followed below.

Experiment [1] deals with T1, Glutamate NMDA receptor (Rattus norvegicus) (UniProt P35439+Q00959+Q00960+Q00961+Q62645+Q8VHN2+Q9R1M7). Description: Antagonist activity at NMDA receptor in rat cortical membranes assessed as inhibition of [3H]MK801 binding in presence of glutamate and glycine. The experiment is classed as cell membranes.
Experiment [2] deals with T1, Glutamate NMDA receptor (Rattus norvegicus). The conditions noted are these: Brain, Brain membranes.
Experiment [3] concerns the target Metabotropic glutamate receptor 4 (Homo sapiens, UniProt Q14833). Description: Displacement of [3H]L-AP4 from human mGluR4 receptor expressed in BHK cells. A general note: In a radioligand displacement assay an active substance lowers the binding of a labelled ligand.
The target of experiment [4] is Metabotropic glutamate receptor 1 (Homo sapiens, UniProt Q13255). Kind of experiment: Displacement of [3H]Quisqualate from human mGluR1A receptor expressed in BHK cells. The experiment is classed as cell-based.
Metabotropic glutamate receptor 1, sequence (Q13255 whole entry): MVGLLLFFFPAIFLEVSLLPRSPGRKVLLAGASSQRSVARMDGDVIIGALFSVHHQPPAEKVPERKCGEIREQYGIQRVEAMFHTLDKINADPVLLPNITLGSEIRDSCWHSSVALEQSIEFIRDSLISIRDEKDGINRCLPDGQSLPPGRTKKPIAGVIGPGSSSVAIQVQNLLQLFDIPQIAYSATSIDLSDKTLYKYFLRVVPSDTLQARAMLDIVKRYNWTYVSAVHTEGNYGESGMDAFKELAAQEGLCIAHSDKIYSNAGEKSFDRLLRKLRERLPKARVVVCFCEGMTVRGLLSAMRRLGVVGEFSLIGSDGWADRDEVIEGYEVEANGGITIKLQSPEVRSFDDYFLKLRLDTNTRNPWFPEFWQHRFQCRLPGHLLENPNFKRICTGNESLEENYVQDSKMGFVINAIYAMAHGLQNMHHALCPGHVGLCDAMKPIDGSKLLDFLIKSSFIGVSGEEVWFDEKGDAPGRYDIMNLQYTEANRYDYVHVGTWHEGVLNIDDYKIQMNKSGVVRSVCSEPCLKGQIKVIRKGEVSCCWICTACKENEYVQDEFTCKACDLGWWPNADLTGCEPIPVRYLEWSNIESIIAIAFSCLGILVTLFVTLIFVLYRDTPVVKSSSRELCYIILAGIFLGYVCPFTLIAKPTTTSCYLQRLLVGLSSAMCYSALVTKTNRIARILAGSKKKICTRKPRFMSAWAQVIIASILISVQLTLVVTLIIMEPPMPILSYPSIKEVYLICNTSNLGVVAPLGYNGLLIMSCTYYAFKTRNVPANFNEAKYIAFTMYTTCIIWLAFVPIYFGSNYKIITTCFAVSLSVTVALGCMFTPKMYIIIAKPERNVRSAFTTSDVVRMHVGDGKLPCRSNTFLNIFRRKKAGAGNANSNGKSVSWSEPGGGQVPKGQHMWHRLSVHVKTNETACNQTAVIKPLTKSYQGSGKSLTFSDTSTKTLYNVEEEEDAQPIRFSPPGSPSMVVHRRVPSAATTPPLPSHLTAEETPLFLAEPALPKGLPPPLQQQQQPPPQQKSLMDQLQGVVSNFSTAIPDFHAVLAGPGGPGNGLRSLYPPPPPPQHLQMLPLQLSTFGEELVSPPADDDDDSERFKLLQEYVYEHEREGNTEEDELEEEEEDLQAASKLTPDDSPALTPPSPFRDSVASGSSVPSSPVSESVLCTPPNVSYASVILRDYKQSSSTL
For experiment [5], the target named is Metabotropic glutamate receptor 5 (Homo sapiens, UniProt P41594). Description: Displacement of [3H]Quisqualate from human mGluR5 receptor expressed in BHK cells. The experiment is classed as cell-based.
Metabotropic glutamate receptor 5, sequence (P41594 whole entry): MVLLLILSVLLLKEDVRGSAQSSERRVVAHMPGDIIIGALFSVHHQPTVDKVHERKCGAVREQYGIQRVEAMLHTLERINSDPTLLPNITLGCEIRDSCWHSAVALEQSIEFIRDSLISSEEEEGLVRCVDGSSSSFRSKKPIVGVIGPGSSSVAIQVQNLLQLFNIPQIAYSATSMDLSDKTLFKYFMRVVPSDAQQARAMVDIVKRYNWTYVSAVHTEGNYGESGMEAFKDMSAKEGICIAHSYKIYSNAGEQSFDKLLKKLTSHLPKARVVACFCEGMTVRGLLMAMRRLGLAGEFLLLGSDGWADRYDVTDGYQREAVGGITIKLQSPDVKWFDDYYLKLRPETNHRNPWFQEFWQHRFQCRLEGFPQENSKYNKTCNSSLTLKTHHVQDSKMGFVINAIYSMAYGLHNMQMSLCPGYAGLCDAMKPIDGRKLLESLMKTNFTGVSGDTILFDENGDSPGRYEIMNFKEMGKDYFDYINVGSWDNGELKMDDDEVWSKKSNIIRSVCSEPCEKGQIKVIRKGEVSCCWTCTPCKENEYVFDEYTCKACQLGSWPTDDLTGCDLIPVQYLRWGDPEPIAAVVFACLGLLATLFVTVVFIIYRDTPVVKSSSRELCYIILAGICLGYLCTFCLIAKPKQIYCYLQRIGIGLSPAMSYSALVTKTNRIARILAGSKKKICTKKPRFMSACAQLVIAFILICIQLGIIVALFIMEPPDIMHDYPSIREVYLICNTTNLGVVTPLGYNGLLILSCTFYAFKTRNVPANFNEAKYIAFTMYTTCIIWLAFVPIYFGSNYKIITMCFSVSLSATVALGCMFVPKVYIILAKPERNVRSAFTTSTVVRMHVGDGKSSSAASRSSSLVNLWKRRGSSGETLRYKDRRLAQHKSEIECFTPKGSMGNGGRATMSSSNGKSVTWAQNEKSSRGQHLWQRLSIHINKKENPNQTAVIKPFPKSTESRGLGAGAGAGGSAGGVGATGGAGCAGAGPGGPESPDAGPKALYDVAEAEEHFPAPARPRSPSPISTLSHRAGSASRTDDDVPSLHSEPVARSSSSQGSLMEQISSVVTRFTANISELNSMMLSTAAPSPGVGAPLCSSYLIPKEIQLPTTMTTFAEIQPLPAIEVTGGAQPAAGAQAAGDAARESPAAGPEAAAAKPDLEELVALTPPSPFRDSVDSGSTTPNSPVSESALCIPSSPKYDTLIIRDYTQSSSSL
The species named for another experiment is Rattus norvegicus. Kind of experiment: Agonist activity at NMDA receptor in rat cortical membranes up to 1 mM by [3H]MK801 binding assay. The experiment is classed as cell membranes. An outline of the steps:
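[3H]MK801 binding to rat cortical membranes; agonist action read as potentiation of [3H]MK801 binding relative to basal, with glutamate/glycine as reference stimulants of binding.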

Experiment [6] in a line: Displacement of [3H]kainic acid from kainate receptor in rat brain membranes. The experiment is classed as cell membranes.
Experiment [7] is described as follows: Displacement of [3H]AMPA from AMPA receptor in rat brain membranes. The experiment is classed as cell membranes.
For experiment [8], the target named is Metabotropic glutamate receptor 2 (Homo sapiens, UniProt Q14416). Kind of experiment: Displacement of [3H]LY341495 from human mGluR2 receptor expressed in BHK cells.
Metabotropic glutamate receptor 2, sequence (Q14416 whole entry): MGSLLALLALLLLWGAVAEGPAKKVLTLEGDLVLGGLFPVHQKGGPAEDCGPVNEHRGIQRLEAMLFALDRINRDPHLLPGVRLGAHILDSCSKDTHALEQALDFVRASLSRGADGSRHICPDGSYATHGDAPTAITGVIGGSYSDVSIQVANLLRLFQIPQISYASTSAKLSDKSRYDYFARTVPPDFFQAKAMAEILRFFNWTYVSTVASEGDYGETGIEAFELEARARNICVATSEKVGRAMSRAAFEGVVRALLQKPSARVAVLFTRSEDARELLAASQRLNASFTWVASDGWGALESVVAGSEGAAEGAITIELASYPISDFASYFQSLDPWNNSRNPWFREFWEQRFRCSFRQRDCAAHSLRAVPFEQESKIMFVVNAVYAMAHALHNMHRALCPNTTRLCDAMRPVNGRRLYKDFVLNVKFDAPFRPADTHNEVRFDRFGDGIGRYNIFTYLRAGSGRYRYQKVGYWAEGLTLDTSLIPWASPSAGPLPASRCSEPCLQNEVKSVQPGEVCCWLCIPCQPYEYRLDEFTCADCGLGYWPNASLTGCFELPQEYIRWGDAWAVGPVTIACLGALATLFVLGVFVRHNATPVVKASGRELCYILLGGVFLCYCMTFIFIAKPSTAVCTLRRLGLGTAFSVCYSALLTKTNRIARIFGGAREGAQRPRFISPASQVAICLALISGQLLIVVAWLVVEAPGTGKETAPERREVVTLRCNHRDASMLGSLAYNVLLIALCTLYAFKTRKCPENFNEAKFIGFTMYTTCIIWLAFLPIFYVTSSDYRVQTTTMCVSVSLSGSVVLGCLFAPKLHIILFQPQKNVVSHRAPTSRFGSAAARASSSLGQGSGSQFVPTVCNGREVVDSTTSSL

Calls of active or inactive are those of the source. No cut-off for these calls is given here.

Metabotropic glutamate receptor 4, sequence (Q14833 whole entry): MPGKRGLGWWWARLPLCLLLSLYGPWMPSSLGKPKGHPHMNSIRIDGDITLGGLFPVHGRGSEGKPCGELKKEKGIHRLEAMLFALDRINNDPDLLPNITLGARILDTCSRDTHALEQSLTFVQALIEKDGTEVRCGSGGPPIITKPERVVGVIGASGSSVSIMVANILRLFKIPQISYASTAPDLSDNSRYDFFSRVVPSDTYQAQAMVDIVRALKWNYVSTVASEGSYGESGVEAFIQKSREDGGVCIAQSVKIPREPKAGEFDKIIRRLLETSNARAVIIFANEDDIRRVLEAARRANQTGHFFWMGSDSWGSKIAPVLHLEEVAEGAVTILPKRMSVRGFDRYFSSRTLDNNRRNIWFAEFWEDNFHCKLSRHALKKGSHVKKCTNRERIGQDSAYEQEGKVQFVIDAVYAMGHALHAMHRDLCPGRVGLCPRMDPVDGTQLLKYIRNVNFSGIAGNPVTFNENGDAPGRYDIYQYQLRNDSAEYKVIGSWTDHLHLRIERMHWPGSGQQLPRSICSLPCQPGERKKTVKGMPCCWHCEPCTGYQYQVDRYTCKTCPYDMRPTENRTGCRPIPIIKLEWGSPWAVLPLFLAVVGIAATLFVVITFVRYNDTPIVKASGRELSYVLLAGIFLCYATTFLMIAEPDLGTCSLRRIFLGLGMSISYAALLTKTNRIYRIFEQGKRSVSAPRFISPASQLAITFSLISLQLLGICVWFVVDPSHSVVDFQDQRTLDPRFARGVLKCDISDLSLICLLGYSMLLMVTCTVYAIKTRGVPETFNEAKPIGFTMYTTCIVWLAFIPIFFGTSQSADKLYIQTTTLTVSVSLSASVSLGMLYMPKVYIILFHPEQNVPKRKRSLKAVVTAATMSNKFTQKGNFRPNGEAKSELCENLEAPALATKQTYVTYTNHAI

For `O=C(O)[C@H]1CN(CCCP(=O)(O)O)CCN1`, in [1], the Activity turned out to be 103 nM.

As for `N[C@H](CC12CC(C(=O)O)(C1)C2)C(=O)O`, the logKi in experiment [2] is 1.46. Besides, the inhibitory constant (Ki) at Glutamate NMDA receptor is 29 µM; in experiment [3], above 1000 µM; in [4] it was 210 µM; in experiment [5], 336 µM; in experiment [6], above 300 µM; in experiment [7], above 300 µM. In [8], this compound gave an inhibition constant Ki above 1000 µM. Moreover, the result (in the experiment listed under Rattus norvegicus; in [1]) was inactive.

For `N[C@@H](CCP(=O)(O)O)C(=O)O`, the Ki on Glutamate NMDA receptor is above 300 µM; in [3], 0.16 µM; in experiment [4], above 1000 µM; in experiment [5], above 1000 µM; in experiment [6], above 1000 µM; in experiment [7] it was above 1000 µM. Moreover, in [8], the inhibition constant Ki is above 1000 µM.

In experiment [2], `N[C@@H](CC12CC(C(=O)O)(C1)C2)C(=O)O` yielded a logKi of 2.48. Also, the Ki at Glutamate NMDA receptor is above 300 µM; in experiment [3], above 1000 µM; in [4], above 1000 µM; in experiment [5], above 300 µM; in experiment [6], above 300 µM; in experiment [7], above 300 µM. Besides, the Ki in experiment [8] is above 1000 µM. The outcome (in the experiment filed under Rattus norvegicus; in experiment [1]) was inactive.
